ChEMBL document CHEMBL5705906 (Nat Commun, 2017)
Calls of active or inactive are those of the source. No cut-off for these calls is given here.

How the values were obtained:
BaF3 [1] = assay: Inhibition of EGFR-del19 mutant in mouse BaF3 cells assessed as inhibition of ERK phosphorylation at 10 to 1000 nM incubated for 6 hrs by Western blotting analysis; assay type: cell-based; conditions: dose 10-1000 nM
Outline: (§1)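 Ba/F3 cells carrying the stated EGFR mutant were made IL-3-independent after 1 week of 7 µM blasticidin selection. They were grown in low-glucose DMEM with 10% FBS and exposed to inhibitor for 6 h. Cells were washed in cold PBS, lysed in SDS buffer (100 mM Tris, 1% SDS, 10% glycerol) and boiled 5 min. Protein was measured by BCA, run on SDS-PAGE, transferred to PVDF, blocked in 5% BSA or milk/TBS-T, and immunoblotted.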

[2] = test system: Epidermal growth factor receptor (Homo sapiens), P00533 [UNDEFINED MUTATION]; conditions: MGH121, dose 500.0 nM, time 6-48 hrs, TDE = time-dependent effect
Sequence of Epidermal growth factor receptor (Homo sapiens), P00533 [UNDEFINED MUTATION] (P00533 whole entry, looked up, stated change not applied): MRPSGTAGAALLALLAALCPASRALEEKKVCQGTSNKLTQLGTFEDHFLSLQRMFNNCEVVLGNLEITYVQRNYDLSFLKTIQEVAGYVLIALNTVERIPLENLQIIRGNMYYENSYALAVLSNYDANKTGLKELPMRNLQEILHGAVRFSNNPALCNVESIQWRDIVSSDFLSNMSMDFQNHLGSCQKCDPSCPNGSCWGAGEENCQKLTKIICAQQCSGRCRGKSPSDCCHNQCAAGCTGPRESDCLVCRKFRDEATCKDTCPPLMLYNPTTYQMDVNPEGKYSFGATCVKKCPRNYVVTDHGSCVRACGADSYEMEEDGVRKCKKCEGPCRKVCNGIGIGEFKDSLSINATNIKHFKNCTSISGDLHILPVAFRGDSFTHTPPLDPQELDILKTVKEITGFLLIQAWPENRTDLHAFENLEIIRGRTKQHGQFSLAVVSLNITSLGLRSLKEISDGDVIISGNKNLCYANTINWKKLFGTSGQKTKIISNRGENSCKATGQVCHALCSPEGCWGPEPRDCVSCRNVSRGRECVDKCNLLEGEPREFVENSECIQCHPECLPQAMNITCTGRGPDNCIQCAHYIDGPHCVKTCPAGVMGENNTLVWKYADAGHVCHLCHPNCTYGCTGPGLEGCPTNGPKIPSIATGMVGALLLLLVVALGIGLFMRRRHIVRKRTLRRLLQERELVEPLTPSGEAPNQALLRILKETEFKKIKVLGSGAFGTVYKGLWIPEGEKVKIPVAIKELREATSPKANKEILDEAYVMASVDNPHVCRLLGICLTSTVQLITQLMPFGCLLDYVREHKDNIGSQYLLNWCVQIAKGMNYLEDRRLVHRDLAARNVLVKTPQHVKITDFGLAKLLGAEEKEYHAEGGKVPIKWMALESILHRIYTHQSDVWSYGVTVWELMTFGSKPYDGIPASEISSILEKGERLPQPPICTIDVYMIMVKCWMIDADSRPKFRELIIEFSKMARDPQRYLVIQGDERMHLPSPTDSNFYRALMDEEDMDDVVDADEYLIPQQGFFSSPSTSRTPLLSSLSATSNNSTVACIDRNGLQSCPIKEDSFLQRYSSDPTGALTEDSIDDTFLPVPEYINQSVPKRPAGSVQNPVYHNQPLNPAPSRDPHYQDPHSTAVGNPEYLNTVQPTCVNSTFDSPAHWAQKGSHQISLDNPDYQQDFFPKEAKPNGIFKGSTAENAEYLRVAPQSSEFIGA

[3] = Toxicity against SCID-beige mouse xenografted with human MGH121 cells expressing EGFR-C797S/T790M/del19 mutant assessed as change in body weight at 75 mg/kg, po administered for 40 days and measured twice weekly in presence of cetuximab; assay type: organism-based; conditions: in vivo, 960 h, time 40 day
Outline: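 SCID-beige mice with subcutaneous MGH121-res2 implants were randomized to vehicle or treatment at a mean tumour volume of ~200 mm³. […] Body weight was measured twice weekly, N=6 per group.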

[4] = Toxicity against Balb-c nu/nu mouse xenografted with human PC-9 cells expressing EGFR-C797S/T790M/del19 mutant assessed as change in body weight at 75 mg/kg, po administered for 60 days and measured twice weekly in presence of cetuximab; assay type: organism-based; conditions: in vivo, 1440 h, time 60 day
Outline: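 Balb-c nu/nu mice carried subcutaneous PC9 triple-mutant xenografts (6×10^6 cells in 1:2 Matrigel) and were randomized at ~200 mm³. […] Body weight was measured twice weekly, N=6 per arm.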

[5] = test system: Epidermal growth factor receptor (Homo sapiens), P00533 [UNDEFINED MUTATION]; conditions: MGH121, dose 10-1000 nM
PC-9 [6] = assay: Anti-tumor activity against human PC-9 cells expressing EGFR-C797S/T790M/del19 mutant xenografted in Balb-c nu/nu mouse assessed as decreased tumor growth at 75 mg/kg, po administered for 60 days and measured twice weekly in presence of cetuximab; assay type: functional, organism-based; conditions: time 60.0 day
Outline: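 PC9 EGFR-C797S/T790M/del19 xenografts in Balb-c nu/nu mice, randomized at ~200 mm³. […] Tumour volume 0.5×length×width² and body weight measured twice weekly. Survival shown by Kaplan-Meier curve. N = 6. Mann-Whitney U test on tumour volume at day 23.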

PC-9 [7] = assay: Anti-tumor activity against human PC-9 cells expressing EGFR-C797S/T790M/del19 mutant xenografted in Balb-c nu/nu mouse assessed as decreased tumor growth at 75 mg/kg, po administered for 60 days and measured twice weekly in presence of panitumumab; assay type: functional, organism-based; conditions: time 60.0 day
Outline: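 PC9 EGFR-C797S/T790M/del19 xenografts in Balb-c nu/nu mice, randomized at ~200 mm³. […] Tumour volume 0.5×length×width² measured twice weekly. Survival by Kaplan-Meier. N = 6. Mann-Whitney U test at days 16 and 23.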

[8] = test system: Epidermal growth factor receptor (Homo sapiens), P00533 [UNDEFINED MUTATION]; conditions: MGH121, dose 500.0 nM, time 48.0 hrs
BaF3 [9] = conditions: Mus musculus, dose 30-1000 nM, time 6.0 hrs
BaF3 [10] = assay: Inhibition of EGFR-C797S/T790M/del19 mutant in mouse BaF3 cells assessed as reduction in S6 phosphorylation incubated for 6 hrs by Western blotting analysis; assay type: cell-based; outline: as §1
[11] = Toxicity against Balb-c nu/nu mouse xenografted with human PC-9 cells expressing EGFR-C797S/T790M/del19 mutant assessed as change in body weight at 75 mg/kg, po administered for 15 days and measured twice weekly; assay type: organism-based; conditions: in vivo, 360 h, time 15 day
Outline: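 PC9 triple-mutant cells (6×10^6 in 100 µl 1:2 Matrigel) were implanted subcutaneously in Balb-c nu/nu mice. At a mean tumour volume of ~200 mm³, mice were randomized, excluding the top and bottom 5% by tumour size. […] Body weight was recorded twice weekly, n=6 per group, and tumours were resected on treatment day 15.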

[12] = test system: Epidermal growth factor receptor (Homo sapiens), P00533 [UNDEFINED MUTATION]; conditions: PC-9, dose 10-1000 nM
PC-9 [13] = conditions: Homo sapiens, dose 75.0 mg/kg, route po, time 60.0 day
[14] = test system: Epidermal growth factor receptor (Homo sapiens), P00533 [UNDEFINED MUTATION]; conditions: MGH121, dose 10-1000 nM; remark: listed apart in the source
BaF3 [15] = conditions: Mus musculus, dose 10-1000 nM
PC-9 [16] = conditions: Homo sapiens, dose 75.0 mg/kg, route po, time 60.0 day; remark: listed apart in the source
A549 = assay: Anticancer activity against KRAS-mutated human A549 cells assessed as reduction in cell viability at 1 to 10000 nM incubated for 72 hrs by CellTiter-Glo assay; assay type: functional, cell-based; conditions: dose 1-10000 nM
BaF3 [17] = assay: Inhibition of EGFR-del19 mutant in mouse BaF3 cells assessed as inhibition of Akt phosphorylation at 10 to 1000 nM incubated for 6 hrs by Western blotting analysis; assay type: cell-based; conditions: dose 10-1000 nM; outline: as §1
[18] = Cytotoxicity against mouse Ba/F3 EGFR-Del19/T790M/C797S cells assessed as inhibition of cell viability by measuring fold change at 30 nM incubated for 72 hrs in presence of cetuximab by CellTiter-Glo assay relative to brigatinib alone; assay type: functional
[19] = test system: Epidermal growth factor receptor (Homo sapiens), P00533 [UNDEFINED MUTATION]; conditions: PC-9, dose 500.0 nM, time 48.0 hrs
[20] = test system: Epidermal growth factor receptor (Homo sapiens), P00533 [UNDEFINED MUTATION]; conditions: PC-9, dose 10-1000 nM; remark: listed apart in the source
[21] = test system: Epidermal growth factor receptor (Homo sapiens), P00533 [UNDEFINED MUTATION]; conditions: PC-9, dose 500.0 nM, time 48.0 hrs; remark: listed apart in the source
[22] = test system: Epidermal growth factor receptor (Homo sapiens), P00533 [UNDEFINED MUTATION]; conditions: MGH121, dose 10-1000 nM; remark: listed apart in the source
PC-9 [23] = assay: Anti-tumor activity against EGFR T790M/del19 mutant expressing gefitinib-resistant human PC-9 cells xenografted in Balb-c nu/nu mouse assessed as prolonged survival at 75 mg/kg, po administered for 42 days; assay type: functional, organism-based; conditions: time 42.0 day

inhibition [2]: Tde | inhibition [5]: Active | inhibition [8]: inactive | inhibition [12]: Active | inhibition [14]: Active | inhibition [19]: Active | inhibition [20]: Active | inhibition [21]: Active | inhibition [22]: Active
Structure (SMILES): COc1cc(N2CCC(N3CCN(C)CC3)CC2)ccc1Nc1ncc(Cl)c(Nc2ccccc2P(C)(C)=O)n1 [BRIGATINIB]
inhibition (BaF3 [1]): Active | Activity [3]: Non-Toxic | Activity [4]: Non-Toxic | Activity (PC-9 [6]): Active | Activity (PC-9 [7]): Active | inhibition (BaF3 [9]): Active | inhibition (BaF3 [10]): Dose-Dependent Effect | Activity [11]: Non-Toxic | inhibition (PC-9 [13]): Active | inhibition (BaF3 [15]): Dose-Dependent Effect | inhibition (PC-9 [16]): Active | Activity (A549): Active | inhibition (BaF3 [17]): Active | fold change (FC) [18]: ~3 | Activity (PC-9 [23]): Active
